Experimental findings from ChEMBL document CHEMBL4043093, “2-Oxo-3, 4-dihydropyrimido[4, 5-d]pyrimidinyl derivatives as new irreversible pan fibroblast growth factor receptor (FGFR) inhibitors” (Eur J Med Chem, 2017) are described below.

The target in data set [1] is Focal adhesion kinase 1 (Homo sapiens) (UniProt Q05397). In words: Inhibition of wild-type human partial length FAK (D402 to R696 residues) expressed in Escherichia coli BL21 assessed as residual activity at 1000 nM after 30 mins by Kinomescan method relative to control.
In data set [2] the target is Death-associated protein kinase 2 (Homo sapiens) (UniProt Q9UIK4). In words: Inhibition of wild-type human full length DAPK2 (M1 to S370 residues) expressed in Escherichia coli BL21 assessed as residual activity at 1000 nM after 30 mins by Kinomescan method relative to control. The method in brief:
(§1)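 Single-concentration screen at 1 µM across a 456-kinase KINOMEscan panel. The read-out is Percent Control for each kinase.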

Data set [3] relates to Tyrosine-protein kinase ABL1 (Homo sapiens), P00519 [T315I]. Briefly: Inhibition of human phosphorylated ABL1 T315I mutant (S229 to K512 residues) expressed in HEK293 cells assessed as residual activity at 1000 nM after 30 mins by Kinomescan method relative to control. Format: cell-based. The method in brief:
(§2)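 Single-point screen at a fixed 1 µM, run within a 456-kinase DiscoveRx KINOMEscan panel. Each kinase's read-out is Percent Control, i.e. signal relative to a control without compound. Hits were scored by a Percent Control < 35 cut-off, and an S(35) selectivity score was calculated across the non-mutant kinases.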

Data set [4] has as its target Dual specificity protein kinase CLK2 (Homo sapiens) (UniProt P49760). Briefly: Inhibition of wild-type human partial length CLK2 (D144 to R498 residues) expressed in Escherichia coli BL21 assessed as residual activity at 1000 nM after 30 mins by Kinomescan method relative to control.
Data set [5] addresses Mitogen-activated protein kinase 8 (Homo sapiens) (UniProt P45983). In words: Inhibition of wild-type human full length JNK1 (M1 to Q384 residues) expressed in HEK293 cells assessed as residual activity at 1000 nM after 30 mins by Kinomescan method relative to control. Format: cell-based. The method in brief:
as §1

Data set [6] has as its target Cyclin-dependent kinase 11B (Homo sapiens) (UniProt P21127). Briefly: Inhibition of wild-type human partial length CDC2L1 (P353 to G692 residues) expressed in Escherichia coli BL21 assessed as residual activity at 1000 nM after 30 mins by Kinomescan method relative to control.
Data set [7] has as its target Interferon-induced, double-stranded RNA-activated protein kinase (Homo sapiens) (UniProt P19525). In words: Inhibition of wild-type human partial length PRKR (F247 to C551 residues) expressed in Escherichia coli BL21 assessed as residual activity at 1000 nM after 30 mins by Kinomescan method relative to control.
For data set [8], the target named is Cyclin-dependent kinase 3 (Homo sapiens) (UniProt Q00526). In words: Inhibition of wild-type human full length CDK3 (M1 to H305 residues) expressed in Escherichia coli BL21 assessed as residual activity at 1000 nM after 30 mins by Kinomescan method relative to control. The method in brief: as §2
For data set [9], the target named is Mitogen-activated protein kinase kinase kinase 4 (Homo sapiens) (UniProt Q9Y6R4). In words: Inhibition of wild-type human partial length MAP3K4 (G1319 to E1608 residues) expressed in Escherichia coli BL21 assessed as residual activity at 1000 nM after 30 mins by Kinomescan method relative to control.
The target of data set [10] is Serine/threonine-protein kinase 32C (Homo sapiens) (UniProt Q86UX6). Briefly: Inhibition of wild-type human partial length YANK3 (M68 to G486 residues) expressed in Escherichia coli BL21 assessed as residual activity at 1000 nM after 30 mins by Kinomescan method relative to control.
The target in data set [11] is STE20-like serine/threonine-protein kinase (Homo sapiens) (UniProt Q9H2G2). In words: Inhibition of wild-type human partial length SLK (S14 to A307 residues) expressed in Escherichia coli BL21 assessed as residual activity at 1000 nM after 30 mins by Kinomescan method relative to control.
The target of data set [12] is Cyclin-dependent kinase 13 (Homo sapiens) (UniProt Q14004). In words: Inhibition of wild-type human partial length CDC2L5 (H675 to S1054 residues) expressed in HEK293 cells assessed as residual activity at 1000 nM after 30 mins by Kinomescan method relative to control. The class given is cell-based.
For data set [13], the target named is Calcium/calmodulin-dependent protein kinase type IV (Homo sapiens) (UniProt Q16566). In words: Inhibition of wild-type human partial length CAMK4 (A22 to A322 residues) expressed in Escherichia coli BL21 assessed as residual activity at 1000 nM after 30 mins by Kinomescan method relative to control.
Data set [14] deals with Receptor tyrosine-protein kinase erbB-2 (Homo sapiens) (UniProt P04626). Briefly: Inhibition of wild-type human partial length ERBB2 (K646 to V1225 residues) expressed in HEK293 cells assessed as residual activity at 1000 nM after 30 mins by Kinomescan method relative to control. Format: cell-based.
Data set [15] addresses PDGFRB (platelet-derived growth factor receptor beta) (Homo sapiens, UniProt P09619). Briefly: Inhibition of wild-type human partial length PDGFRB (V582 to Y1009 residues) expressed in Escherichia coli BL21 assessed as residual activity at 1000 nM after 30 mins by Kinomescan method relative to control. To be noted: read-out: Activity.
For data set [16], the target named is Mitogen-activated protein kinase kinase kinase 11 (Homo sapiens) (UniProt Q16584). Briefly: Inhibition of wild-type human partial length MLK3 (I77 to W399 residues) expressed in Escherichia coli BL21 assessed as residual activity at 1000 nM after 30 mins by Kinomescan method relative to control.
For a further data set, the species on record is Homo sapiens. Briefly: Inhibition of human partial length FLT3 ITD/F691L double mutant expressed in Escherichia coli BL21 assessed as residual activity at 1000 nM after 30 mins by Kinomescan method relative to control. The method in brief: (§3)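 KINOMEscan binding panel of 456 kinases, with the test compound at a single concentration of 1 µM. Read-out is Percent Control.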

For data set [17], the target named is Mitogen-activated protein kinase kinase kinase kinase 4 (Homo sapiens) (UniProt O95819). In words: Inhibition of wild-type human partial length MAP4K4 (M1 to R310 residues) expressed in Escherichia coli BL21 assessed as residual activity at 1000 nM after 30 mins by Kinomescan method relative to control.
Data set [18] concerns the target Protein kinase C theta type (Homo sapiens) (UniProt Q04759). Briefly: Inhibition of wild-type human partial length PRKCQ (L350 to S706 residues) expressed in Escherichia coli BL21 assessed as residual activity at 1000 nM after 30 mins by Kinomescan method relative to control.
Data set [19] relates to Phosphatidylinositol 4,5-bisphosphate 3-kinase catalytic subunit alpha isoform (Homo sapiens), P42336 [E542K]. Briefly: Inhibition of human partial length PIK3CA E542K mutant (R108 to N1068 residues) expressed in HEK293 cells assessed as residual activity at 1000 nM after 30 mins by Kinomescan method relative to control. Format: cell-based. The method in brief: as §3
Data set [20] deals with Non-receptor tyrosine-protein kinase TYK2 (Homo sapiens) (UniProt P29597). In words: Inhibition of wild-type human partial length TYK2 JH1 catalytic domain (V877 to C1187 residues) expressed in HEK293 cells assessed as residual activity at 1000 nM after 30 mins by Kinomescan method relative to control. The class given is cell-based.

PDGFRB (platelet-derived growth factor receptor beta), sequence (P09619 whole entry, the tested form may be a part): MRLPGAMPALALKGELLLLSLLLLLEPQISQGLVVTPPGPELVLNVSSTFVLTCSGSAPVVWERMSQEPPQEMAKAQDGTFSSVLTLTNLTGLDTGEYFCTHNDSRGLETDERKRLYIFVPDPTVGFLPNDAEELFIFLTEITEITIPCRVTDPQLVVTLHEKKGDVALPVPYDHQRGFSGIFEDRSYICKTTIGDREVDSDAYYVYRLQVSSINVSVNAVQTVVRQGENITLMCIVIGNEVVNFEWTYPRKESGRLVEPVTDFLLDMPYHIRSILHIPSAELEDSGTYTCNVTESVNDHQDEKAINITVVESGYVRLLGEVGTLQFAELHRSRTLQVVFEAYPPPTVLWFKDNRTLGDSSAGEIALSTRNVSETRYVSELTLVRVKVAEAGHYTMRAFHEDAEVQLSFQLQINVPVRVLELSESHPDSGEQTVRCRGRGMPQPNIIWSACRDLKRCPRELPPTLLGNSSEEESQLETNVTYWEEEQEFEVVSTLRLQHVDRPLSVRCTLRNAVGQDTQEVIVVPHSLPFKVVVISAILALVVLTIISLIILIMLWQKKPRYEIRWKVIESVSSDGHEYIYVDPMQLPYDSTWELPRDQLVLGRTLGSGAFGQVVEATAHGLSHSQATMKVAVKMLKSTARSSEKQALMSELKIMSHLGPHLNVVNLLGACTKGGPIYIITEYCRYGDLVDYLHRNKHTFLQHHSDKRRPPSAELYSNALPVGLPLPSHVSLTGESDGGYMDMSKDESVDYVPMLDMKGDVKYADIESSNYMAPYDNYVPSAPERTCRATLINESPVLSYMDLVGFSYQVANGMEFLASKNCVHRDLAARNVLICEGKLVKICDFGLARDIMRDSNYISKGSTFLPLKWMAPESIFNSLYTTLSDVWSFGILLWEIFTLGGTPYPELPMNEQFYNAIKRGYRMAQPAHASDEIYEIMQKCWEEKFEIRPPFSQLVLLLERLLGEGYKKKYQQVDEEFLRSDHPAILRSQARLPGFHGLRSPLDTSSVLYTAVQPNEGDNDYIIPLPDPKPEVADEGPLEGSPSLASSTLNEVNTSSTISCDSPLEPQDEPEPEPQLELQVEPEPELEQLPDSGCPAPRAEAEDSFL
Calcium/calmodulin-dependent protein kinase type IV (Homo sapiens), sequence (Q16566 whole entry, the tested form may be a part): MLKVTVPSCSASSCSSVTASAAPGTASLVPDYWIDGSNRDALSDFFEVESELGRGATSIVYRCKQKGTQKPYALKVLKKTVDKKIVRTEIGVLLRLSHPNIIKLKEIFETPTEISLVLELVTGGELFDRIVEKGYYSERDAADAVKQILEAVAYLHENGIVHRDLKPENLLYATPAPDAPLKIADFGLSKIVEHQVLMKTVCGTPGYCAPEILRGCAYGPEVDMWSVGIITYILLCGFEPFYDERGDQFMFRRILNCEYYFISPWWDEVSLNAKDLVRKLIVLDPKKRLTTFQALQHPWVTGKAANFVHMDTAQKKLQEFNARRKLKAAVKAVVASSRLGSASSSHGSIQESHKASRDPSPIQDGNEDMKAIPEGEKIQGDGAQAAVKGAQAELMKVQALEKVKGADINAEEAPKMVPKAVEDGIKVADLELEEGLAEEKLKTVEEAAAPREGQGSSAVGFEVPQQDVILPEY
Mitogen-activated protein kinase kinase kinase 11 (Homo sapiens), sequence (Q16584 whole entry, looked up, the tested form may be a part): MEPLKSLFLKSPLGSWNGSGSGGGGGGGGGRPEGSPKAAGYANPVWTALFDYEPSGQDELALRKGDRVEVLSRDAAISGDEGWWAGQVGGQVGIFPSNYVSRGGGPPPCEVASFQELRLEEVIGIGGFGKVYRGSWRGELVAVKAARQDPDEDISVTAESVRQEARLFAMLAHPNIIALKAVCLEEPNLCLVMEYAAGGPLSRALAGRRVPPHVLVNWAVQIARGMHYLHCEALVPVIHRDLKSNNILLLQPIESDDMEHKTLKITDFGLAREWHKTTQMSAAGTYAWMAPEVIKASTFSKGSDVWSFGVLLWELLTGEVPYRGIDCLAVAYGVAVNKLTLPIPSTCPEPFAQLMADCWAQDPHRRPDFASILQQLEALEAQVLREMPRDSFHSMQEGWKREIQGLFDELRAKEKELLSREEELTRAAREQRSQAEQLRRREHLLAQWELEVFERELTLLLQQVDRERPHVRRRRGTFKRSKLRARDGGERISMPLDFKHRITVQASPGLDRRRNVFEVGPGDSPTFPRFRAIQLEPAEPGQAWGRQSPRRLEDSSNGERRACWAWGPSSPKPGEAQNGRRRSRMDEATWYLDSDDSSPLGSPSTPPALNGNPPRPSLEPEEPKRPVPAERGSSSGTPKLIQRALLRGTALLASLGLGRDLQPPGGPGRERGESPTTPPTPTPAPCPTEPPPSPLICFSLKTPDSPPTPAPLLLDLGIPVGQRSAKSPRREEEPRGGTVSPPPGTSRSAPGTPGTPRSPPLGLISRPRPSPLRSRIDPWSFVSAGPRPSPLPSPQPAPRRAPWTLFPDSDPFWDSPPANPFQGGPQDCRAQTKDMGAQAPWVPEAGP
Interferon-induced, double-stranded RNA-activated protein kinase (Homo sapiens), sequence (P19525 whole entry, the tested form may be a part): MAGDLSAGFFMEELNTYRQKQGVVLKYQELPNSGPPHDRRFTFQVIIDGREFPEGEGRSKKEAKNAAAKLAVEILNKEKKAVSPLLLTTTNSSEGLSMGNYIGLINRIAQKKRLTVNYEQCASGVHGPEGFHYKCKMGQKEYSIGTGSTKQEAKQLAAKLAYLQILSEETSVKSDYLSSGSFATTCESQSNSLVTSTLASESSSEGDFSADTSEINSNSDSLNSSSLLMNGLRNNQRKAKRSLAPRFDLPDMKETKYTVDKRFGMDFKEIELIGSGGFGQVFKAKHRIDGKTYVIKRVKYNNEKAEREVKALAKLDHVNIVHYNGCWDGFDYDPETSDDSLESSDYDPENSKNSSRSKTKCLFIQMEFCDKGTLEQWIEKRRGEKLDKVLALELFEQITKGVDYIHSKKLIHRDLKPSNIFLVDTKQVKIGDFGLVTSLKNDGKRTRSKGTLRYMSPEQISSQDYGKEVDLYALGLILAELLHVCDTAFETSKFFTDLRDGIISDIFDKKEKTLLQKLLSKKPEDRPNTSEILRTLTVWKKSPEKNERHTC
Mitogen-activated protein kinase kinase kinase kinase 4 (Homo sapiens), sequence (O95819 2-1239 limits assumed): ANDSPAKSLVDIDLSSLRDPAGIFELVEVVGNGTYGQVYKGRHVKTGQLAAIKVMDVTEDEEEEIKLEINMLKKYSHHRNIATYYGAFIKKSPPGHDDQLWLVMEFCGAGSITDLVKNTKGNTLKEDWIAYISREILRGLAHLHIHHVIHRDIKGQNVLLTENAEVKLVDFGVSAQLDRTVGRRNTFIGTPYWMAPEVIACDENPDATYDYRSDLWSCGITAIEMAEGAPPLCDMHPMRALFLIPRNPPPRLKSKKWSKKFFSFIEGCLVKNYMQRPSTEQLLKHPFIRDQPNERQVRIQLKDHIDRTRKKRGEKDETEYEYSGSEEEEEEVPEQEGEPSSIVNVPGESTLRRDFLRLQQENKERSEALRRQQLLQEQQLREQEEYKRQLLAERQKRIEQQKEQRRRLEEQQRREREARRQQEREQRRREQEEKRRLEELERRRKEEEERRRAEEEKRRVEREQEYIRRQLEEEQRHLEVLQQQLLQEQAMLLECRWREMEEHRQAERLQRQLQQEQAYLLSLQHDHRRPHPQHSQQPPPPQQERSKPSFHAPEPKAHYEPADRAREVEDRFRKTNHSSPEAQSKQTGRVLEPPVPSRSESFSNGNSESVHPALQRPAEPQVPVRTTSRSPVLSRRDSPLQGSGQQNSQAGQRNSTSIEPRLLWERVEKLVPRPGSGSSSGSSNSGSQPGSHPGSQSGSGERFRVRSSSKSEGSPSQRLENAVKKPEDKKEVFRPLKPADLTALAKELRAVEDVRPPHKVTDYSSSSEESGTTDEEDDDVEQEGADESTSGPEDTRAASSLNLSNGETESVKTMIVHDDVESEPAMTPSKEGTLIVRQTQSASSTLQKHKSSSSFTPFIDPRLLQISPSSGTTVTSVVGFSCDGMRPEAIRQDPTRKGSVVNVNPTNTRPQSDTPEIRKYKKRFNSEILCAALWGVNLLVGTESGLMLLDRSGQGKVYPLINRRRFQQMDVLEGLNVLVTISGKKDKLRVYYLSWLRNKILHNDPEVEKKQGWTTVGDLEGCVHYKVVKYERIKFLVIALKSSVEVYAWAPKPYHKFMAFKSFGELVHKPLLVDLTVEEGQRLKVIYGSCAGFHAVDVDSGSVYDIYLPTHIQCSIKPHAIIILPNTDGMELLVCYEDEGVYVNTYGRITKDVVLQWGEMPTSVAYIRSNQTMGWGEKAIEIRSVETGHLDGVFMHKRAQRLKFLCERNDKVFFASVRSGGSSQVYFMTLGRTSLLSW
Cyclin-dependent kinase 3 (Homo sapiens), sequence (Q00526 whole entry, looked up, the tested form may be a part): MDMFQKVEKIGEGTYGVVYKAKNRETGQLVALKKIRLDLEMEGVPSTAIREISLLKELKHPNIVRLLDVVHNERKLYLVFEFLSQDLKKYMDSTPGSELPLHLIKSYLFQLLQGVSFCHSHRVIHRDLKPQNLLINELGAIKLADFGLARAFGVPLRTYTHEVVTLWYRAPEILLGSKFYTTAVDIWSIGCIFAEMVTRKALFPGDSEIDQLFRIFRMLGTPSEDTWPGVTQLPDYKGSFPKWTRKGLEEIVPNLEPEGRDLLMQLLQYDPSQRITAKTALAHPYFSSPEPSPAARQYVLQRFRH
Death-associated protein kinase 2 (Homo sapiens), sequence (Q9UIK4 whole entry, looked up, the tested form may be a part): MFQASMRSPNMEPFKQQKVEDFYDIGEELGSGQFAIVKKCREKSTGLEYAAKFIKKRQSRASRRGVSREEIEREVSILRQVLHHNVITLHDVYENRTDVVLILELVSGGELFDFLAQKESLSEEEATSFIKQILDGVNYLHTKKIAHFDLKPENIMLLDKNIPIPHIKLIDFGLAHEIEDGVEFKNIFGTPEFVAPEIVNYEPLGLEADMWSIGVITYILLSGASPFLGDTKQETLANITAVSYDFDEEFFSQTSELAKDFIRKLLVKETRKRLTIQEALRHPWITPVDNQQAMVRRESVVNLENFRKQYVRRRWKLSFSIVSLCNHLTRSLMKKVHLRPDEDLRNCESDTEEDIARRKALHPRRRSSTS

`COc1cc(OC)c(Cl)c(N2Cc3cnc(Nc4ccc(F)cc4)nc3N(C3CCN(C(=O)/C=C/CN(C)C)CC3)C2=O)c1Cl`: the Activity in data set [1] amounted to 78%; in data set [2], 100%; in [3], 97%; in data set [4] it was 100%; in [5], 87%; in data set [6], 100%. In addition, the Activity was 76% in [7]; 97% in data set [8]; 46% in data set [9]; 90% in data set [10]; 100% in [11]; 100% in [12]. For the same compound, the Activity stood at 96% in data set [13]; 96% in data set [14]; 83% in data set [16]; 90% in the data set listed under Homo sapiens; 100% in data set [17]; 100% in data set [18]. Moreover, the Activity amounted to 86% in data set [19] and 83% in data set [20]. Further, in data set [15], the activity at 0.5 h, 1 µM came to 1.5%.
